# Screens as filed in PubChem BioAssay.
# TRPC6 inh – inhibitors of mouse TRPC6 channel. AID 2553. B-score at 10 µM. HEK293-TRPC6, membrane potential dye, ACh-evoked depolarization; stronger effect = lower value. actives 1.1% (n = 310,000). Q61143;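 active = B-score under library mean minus 3 SD, initial fluorescence not abnormally high, positive integrated signal ratio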;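 also: B-score derived from integrated fluorescence ratio over the kinetic read; more negative B-score means stronger inhibition of depolarization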
# Target sequence (Q61143 whole entry, looked up): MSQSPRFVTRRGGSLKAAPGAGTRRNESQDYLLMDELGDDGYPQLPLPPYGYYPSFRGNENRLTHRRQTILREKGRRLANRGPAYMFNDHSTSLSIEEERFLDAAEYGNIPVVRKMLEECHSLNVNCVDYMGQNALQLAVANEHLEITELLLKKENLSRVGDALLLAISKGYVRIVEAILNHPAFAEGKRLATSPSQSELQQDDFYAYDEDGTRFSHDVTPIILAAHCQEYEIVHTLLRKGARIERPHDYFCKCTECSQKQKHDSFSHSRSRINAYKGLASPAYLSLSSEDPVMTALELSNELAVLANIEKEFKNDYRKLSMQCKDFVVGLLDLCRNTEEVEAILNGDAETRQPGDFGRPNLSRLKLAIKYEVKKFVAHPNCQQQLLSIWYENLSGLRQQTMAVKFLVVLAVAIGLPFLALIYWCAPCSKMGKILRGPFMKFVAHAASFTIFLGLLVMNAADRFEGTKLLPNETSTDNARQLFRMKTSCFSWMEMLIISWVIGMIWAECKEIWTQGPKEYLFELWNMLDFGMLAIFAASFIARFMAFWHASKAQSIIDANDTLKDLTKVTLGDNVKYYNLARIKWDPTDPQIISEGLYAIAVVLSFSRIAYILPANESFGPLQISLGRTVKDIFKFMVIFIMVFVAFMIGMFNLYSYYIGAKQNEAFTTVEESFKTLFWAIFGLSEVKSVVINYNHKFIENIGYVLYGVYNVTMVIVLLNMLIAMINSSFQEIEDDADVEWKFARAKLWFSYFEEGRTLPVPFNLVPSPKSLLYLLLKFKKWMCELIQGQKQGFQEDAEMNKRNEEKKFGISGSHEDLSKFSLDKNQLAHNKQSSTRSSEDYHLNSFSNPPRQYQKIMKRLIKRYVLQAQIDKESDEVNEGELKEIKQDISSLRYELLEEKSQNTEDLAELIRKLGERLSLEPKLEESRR
# TRPC4 inh – inhibitors of mouse TRPC4 channel | B-score at 10 µM | HEK293 TRPC4beta/mu-opioid, DAMGO-evoked Fluo4 calcium flux; stronger effect = lower value | Q9QUQ5 | AID 2247 | actives 0.39% (n = 300,000);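 active = B-score over 3 SD under the library average, no early fluorescence shift, positive overall ratio signal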
#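 Material: HEK293 cells with stable TRPC4beta plus mu-opioid receptor expression; probe or stimulus: DAMGO in two steps, submaximal then maximal; technique: Fluo4 calcium fluorescence by kinetic imaging, 5 s 1 Hz baseline; measure: integrated fluorescence ratio relative to baseline, converted to per-well B score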
# TRPC4 PAM – allosteric potentiators of mouse TRPC4 channel; B-score at 10 µM; HEK293 TRPC4beta/mu-opioid, DAMGO EC20, Fluo-4 Ca2+ flux; stronger effect = higher value; Q9QUQ5; AID 2227; actives 0.42% (n = 310,000);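 active = B-score of calcium response area above 5 SD of library B-scores, with initial fluorescence ratio within 5 SD of library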;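 also: B-score of integrated fluorescence ratio over time as area under calcium response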
# TRPC4 agonist – TRPC4 (mouse) channel activation. AID 2237. HEK293 TRPC4beta/mu-opioid, Fluo4 calcium fluorescence; stronger effect = higher value. actives 0.49% (n = 310,000). B-score at 10 µM;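 active = B-score above 5 SD of library B-scores, and initial fluorescence ratio not above library mean plus 5 SD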;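 also: positive B-score marks a calcium rise read as TRPC4 activation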
#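 Assay system: HEK293 stable line with TRPC4beta plus mu-opioid receptor. Times: dye 45 min RT, read 110 s. Measured by: kinetic Fluo4 calcium fluorescence. Measure: B score of integrated ratio. Controls: assay buffer as low control, maximal DAMGO as high control.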
# TRPC6 activator – activators of mouse TRPC6 channel. B-score at 10 µM. actives 0.13% (n = 310,000). HEK293-TRPC6 membrane potential dye fluorescence; stronger effect = higher value. AID 2550;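 active = B-score of the integrated fluorescence ratio above library mean plus 3 SD, and starting fluorescence ratio within library mean plus 5 SD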;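 also: higher score means more depolarization so channel activation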
# * hit, by the source's call; i = inactive; . = no result given. In the library only some 2.3% were active in any assay of this set; here they are far more common.
SMILES,TRPC6 inh,TRPC4 inh,TRPC4 PAM,TRPC4 agonist,TRPC6 activator
COc1c(S(=O)(=O)NCCCn2ccnc2)ccc(Cl)c1Cl,i,i,i,i,i
COc1cc(NC(=O)CCN2CCN(C/C=C/c3ccccc3)CC2)cc(OC)c1,i,i,10*,73*,i
CCCc1ccc(OCc2ccc(C(=O)N3CCSCC3)o2)cc1,i,i,20*,i,i
O=C(CN1CCCCC1)Nc1ccccc1Oc1ccccc1,i,-5*,i,i,i
Cc1cc(OCC(=O)N2CCCC2)cc(C)c1Cl,i,i,i,84*,i
CCOC(=O)C1=C(C)OC(N)=C(C#N)C1c1ccc(C)s1 (stereo not drawn),i,i,i,i,i
O=C(NCCCNC(=O)c1cnccn1)c1ccc(Br)cc1,i,i,i,i,i
CN(C)c1ccc(-c2nc3ccccc3n2C)cc1,i,i,i,46*,i
O=C(NC1CCCC1)c1cc2cc(Br)ccc2o1,i,i,i,i,i
N#Cc1c(-c2ccco2)ccn(Cc2cccc(F)c2)c1=O,i,i,i,i,i
CCCCNc1c(-c2ccc(SC(C)CC)c(OC)c2)nc2ccc(C)cn12 (stereo not drawn),i,-6*,i,i,i
Cc1ccc(C(C2=C(O)CC(C)(C)CC2=O)C2C(=O)CC(C)(C)CC2=O)s1 (stereo not drawn),i,i,i,i,i
Cc1ccc2c(c1)N(C(=O)CCC(=O)Nc1ccccc1Cl)CC(C)O2 (stereo not drawn),i,-8*,i,i,i
O=C(CCC(=O)c1cccs1)NCc1cccnc1,i,i,i,i,i
C[C@H](NC(=O)C1CCN(S(=O)(=O)c2ccccc2)CC1)C(=O)NCc1ccco1,i,i,i,i,i
CCSc1nc(-c2ccccc2)c(C#N)c(=O)[nH]1,i,i,i,i,i
CC(C)c1cc(-c2cc(C(=O)Nc3ccccc3)on2)nc(NCC2CC2)n1,i,i,i,i,i
CCOc1ccc2[nH]c(=O)c(CN(Cc3cccs3)Cc3nnnn3C(C)(C)CC)cc2c1,i,i,i,i,i
CC(=O)c1nnn(-c2nc(N)nc(N(c3ccccc3)c3ccccc3)n2)c1C,i,i,i,i,i
N#Cc1c(N2CCCCC2)nc(N)c2c(N)nc3c(c12)CC(c1ccccc1)O3 (stereo not drawn),i,-9*,i,i,i
O=C(NCc1ccco1)c1ccc2c(c1)S(=O)(=O)c1ccccc1C2=O,i,i,i,i,i
CN(C)CCn1c(N)nc2ccccc21,i,i,13*,i,i
OCCC1CN(Cc2cc(F)ccc2-n2cccn2)CCN1C1CCCC1 (stereo not drawn),i,i,i,i,i
CC(C)c1ccc(NC(=O)C2C3C=CC4(O3)C2C(=O)N(CCCN2CCCCC2)C4C(=O)NC2CCCCC2)cc1 (stereo not drawn),i,-6*,i,66*,i
O=S(=O)(NC1CCCCC1N1CCN(c2ccccc2F)CC1)c1ccc(Cl)cc1 (stereo not drawn),i,i,12*,i,i
SMILES,TRPC6 inh,TRPC4 inh,TRPC4 PAM,TRPC4 agonist,TRPC6 activator
CN1CCc2c(sc(NC(=O)c3ccc(S(=O)(=O)N4CCc5ccccc54)cc3)c2C(N)=O)C1,i,i,i,i,i
O=C(CCN1C(=O)c2ccccc2S1(=O)=O)Nc1ccc(F)c([N+](=O)[O-])c1,i,i,i,i,i
COC(=O)c1ccc(OCC(O)CN2CCc3cc(OC)c(OC)cc3C2c2ccccc2)cc1 (stereo not drawn),i,i,11*,i,i
Cc1ccccc1NS(=O)(=O)c1ccc2[nH]cc(C(=O)NCCCN3CCOCC3)c(=O)c2c1,-6*,.,i,i,i
CC(C)c1ccc(CN(C)CC(O)c2ccccc2)cc1 (stereo not drawn),i,i,i,i,i
CCN(CC)CCC(O)(c1ccccc1)C1CCCCC1 (stereo not drawn),i,i,i,i,i
CCCCN(CC)CCNC(=O)c1cc2cc3ccc(Cl)cc3nc2o1,i,i,13*,103*,i
CN(C)CCSc1nc(-c2ccccc2)nc2c1CCCC2,i,i,20*,68*,i
NC(=O)N/N=C1\c2ccccc2-c2c(C(N)=O)cccc21,i,-5*,i,i,i
COc1ccc(CN(CC(=O)NC(C)C)C(=O)CCC(=O)Nc2nccs2)cc1,i,i,i,i,i
O=C(CN1CCCCC1)NNc1nc(-c2ccccc2)c2cc(Br)ccc2n1,i,i,i,i,i
Cn1c(N)c(Br)c(-c2ccc(F)cc2)c(C#N)c1=O,i,-5*,i,i,i
CC1CCN(C(=O)C2CCCN2S(=O)(=O)c2ccc(Cl)cc2)CC1 (stereo not drawn),i,i,i,i,i
Clc1ccc(C2Nc3cccc4cccc(c34)N2)cc1,i,i,i,i,i
COc1ccc(C2Nc3ccccc3C(=O)N2Cc2ccco2)cc1COc1ccccc1F (stereo not drawn),i,i,i,i,i
Cc1cc(C)c(S(=O)(=O)c2c(C)cccc2C)c(OCC(C)C)n1,i,i,i,i,i
CN1CCc2c1nc1ccccc1c2N (tested in a mixture with another compound),i,i,i,i,i
COC1CCCN(Cc2cn(C)nc2-c2ccc(Oc3ccccc3)cc2)C1 (stereo not drawn),i,i,i,i,i
COc1ccc(C(CCNCc2ccc(N(C)C)cc2)c2ccccc2OC)cc1 (stereo not drawn),i,i,i,63*,i
CCOC(=O)c1ccc(N=C2C(=S)N(c3ccc(C(=O)OCC)cc3)C(=N)N2/N=C/c2ccccc2)cc1,i,i,17*,i,i
CCOc1ccc(NC(=O)Nc2nc3ccc(S(C)(=O)=O)cc3s2)cc1,i,i,i,i,i
COc1cccc(CNC(=O)CCC2CCCN(C(=O)Cc3ccccc3F)C2)c1 (stereo not drawn),i,i,i,i,i
Cc1ccc(-n2cnn(-c3ccc([N+](=O)[O-])cc3[N+](=O)[O-])c2=O)cc1,i,-6*,i,i,i
O=C(NCC(c1ccco1)N1CCCC1)c1sc2ccccc2c1Cl (stereo not drawn),i,i,i,43*,i
Clc1cc(Br)ccc1OCCn1ccnc1,i,-6*,i,84*,i
Cc1ccccc1Nc1nc(NCc2ccco2)c2ccccc2n1,-5.8*,-9*,i,49*,i
CCOc1cccc(CNCCO)c1OCc1ccc(Cl)cc1,i,-7*,i,i,i
